Published values from different studies.
Converted amounts (≈) assume the structure as drawn.
Organism: Nakaseomyces glabratus
Observed: microbial growth
Strain: ATCC90030

For `CCOC(=O)c1nc2ccccc2c(=O)n1Cc1cn(-c2cccc(C)c2)nn1`, the IC50 was 395 µg/mL (≈ 1010 µM) (broth dilution; 24 h).
With `C[C@@H]1[C@H](O)[C@@H](C)/C=C/C=C/C=C/C=C/C=C/C=C/C=C/[C@H](O[C@@H]2O[C@H](C)[C@@H](O)[C@H](N)[C@@H]2O)C[C@@H]2O[C@](O)(C[C@@H](O)C[C@@H](O)[C@H](O)CC[C@@H](O)C[C@@H](O)CC(=O)O[C@H]1C)C[C@H](O)[C@H]2C(=O)O` the IC50 was 0.14 µg/mL (≈ 0.152 µM).
`COc1cc(NC(C)CCCN)c2nc(C(C)(C)C)ccc2c1Oc1ccc(Cl)c(Cl)c1` (stereo not shown) gave an IC50 of 19.4 µg/mL (≈ 40.7 µM).
`O=C(O)c1ccc(-n2cc(Cn3c(C(=O)O)nc4ccccc4c3=O)nn2)cc1` has an IC50 of 522 µg/mL (≈ 1330 µM) (broth dilution; 24 h).
`C#CCCCCCCCCCCCC(O)CC(O)CO` (stereo not shown) gave an IC50 of over 200 µg/mL (broth dilution).
`O=C(O)c1nc2ccccc2c(=O)n1Cc1cn(-c2ccccc2Cl)nn1` gave an IC50 of 266 µg/mL (≈ 698 µM) (broth dilution; 24 h).
`CCCCCOc1c(OC)cc(NC(C)CCCNC(=O)C(N)Cc2cc3ccccc3[nH]2)c2nc(C(C)(C)C)ccc12` (stereo not shown) has an IC50 of 9.72 µg/mL (≈ 16.5 µM).
`C[C@@H]1[C@H](O)[C@@H](C)/C=C/C=C/C=C/C=C/C=C/C=C/C=C/[C@H](O[C@@H]2O[C@H](C)[C@@H](O)[C@H](N)[C@@H]2O)C[C@@H]2O[C@](O)(C[C@@H](O)C[C@@H](O)[C@H](O)CC[C@@H](O)C[C@@H](O)CC(=O)O[C@H]1C)C[C@H](O)[C@H]2C(=O)O` gave an IC50 of 0.39 µg/mL (≈ 0.422 µM) (broth dilution).
For `CCCCCOc1c(OC)cc(NC(C)CCCNC(=O)C(N)C(C)CC)c2nc(C(C)(C)C)ccc12` (stereo not shown), the IC50 was 15.2 µg/mL (≈ 29.6 µM).
The IC50 of `CCCCCCCCCCCCCC(O)CC(O)CO` (stereo not shown) is reported as over 200 µg/mL (broth dilution).
